Test results from ChEMBL document CHEMBL3046169, “Synthesis and bioactivity study of 2-acylamino-substituted N'-benzylbenzohydrazide derivatives” (2012).
In brackets after ≈: the same amount, converted by molar mass. Activity calls are given as the source filed them. No cut-off for these calls is given here.

What was measured:
Aphis gossypii = experiment: Pesticidal activity against Aphis gossypii (cotton aphid) third-instar nymphae grown on tender Hibiscus syriacus leaves assessed as pest mortality at 600 mg/L measured 24 hr post compound exposure; type: functional; conditions: in Hibiscus syriacus
Summary of the method: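 Leaf-dip bioassay: over 30 healthy apterous third-instar nymphs on tender Hibiscus syriacus leaves dipped 5 s in compound diluted in distilled water with 0.05% Triton X-100, excess fluid removed. Held in illumination box at 25 ± 1 °C; mortality scored after 24 h. Tests in triplicate.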

Tetranychus cinnabarinus [1] = experiment: Pesticidal activity against Tetranychus cinnabarinus (carmine spider mite) third- instar larvae grown on Phaseolus vulgaris leaves assessed as pest mortality at 600 mg/L measured 48 hr post compound exposure; type: functional
Summary of the method: (§1)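 More than 20 third-instar mite larvae on Phaseolus vulgaris leaves dipped 5 s in compound solutions (water with 0.05% Triton X-100), excess liquor removed. Larvae held at 25 ± 1 °C in illumination box; mortality read at 48 h. Primary screen at 600 mg L⁻¹, follow-up at 400, 200, 100, 50 and 25 mg L⁻¹ with LC50 calculated. Triplicate tests.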

Plutella xylostella = experiment: Pesticidal activity against Plutella xylostella (diamondback moth) second-instar larvae grown on cruciferous vegetables leaves leaves as pest mortality at 600 mg/L measured 48 hr post compound exposure; type: functional
Summary of the method: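 Over 20 second-instar larvae on cruciferous vegetable leaves dipped 5 s in compound diluted in distilled water containing 0.05% Triton X-100, excess liquid removed. Kept in illumination box at 25 ± 1 °C; mortality recorded 48 h after treatment. Each test in triplicate.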

Tetranychus cinnabarinus [2] = experiment: Pesticidal activity against Tetranychus cinnabarinus (carmine spider mite) third- instar larvae grown on Phaseolus vulgaris leaves assessed as pest mortality at 50 mg/L measured 48 hr post compound exposure; type: functional; summary of the method: as §1
Tetranychus cinnabarinus [3] = experiment: Pesticidal activity against Tetranychus cinnabarinus (carmine spider mite) third- instar larvae grown on Phaseolus vulgaris leaves assessed as pest mortality measured 48 hr post compound exposure; type: functional; summary of the method: as §1
Tetranychus cinnabarinus [4] = experiment: Pesticidal activity against Tetranychus cinnabarinus (carmine spider mite) third- instar larvae grown on Phaseolus vulgaris leaves assessed as pest mortality at 200 mg/L measured 48 hr post compound exposure; type: functional; summary of the method: as §1
Tetranychus cinnabarinus [5] = experiment: Pesticidal activity against Tetranychus cinnabarinus (carmine spider mite) third- instar larvae grown on Phaseolus vulgaris leaves assessed as pest mortality at 25 mg/L measured 48 hr post compound exposure; type: functional; summary of the method: as §1
Tetranychus cinnabarinus [6] = experiment: Pesticidal activity against Tetranychus cinnabarinus (carmine spider mite) third- instar larvae grown on Phaseolus vulgaris leaves assessed as pest mortality at 400 mg/L measured 48 hr post compound exposure; type: functional; summary of the method: as §1
Tetranychus cinnabarinus [7] = experiment: Pesticidal activity against Tetranychus cinnabarinus (carmine spider mite) third- instar larvae grown on Phaseolus vulgaris leaves assessed as reduction in larval movement at 25 to 400 mg/L measured 1 hr post compound exposure; type: functional, organism-based
Summary of the method: (§2)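 Mite larvae (>20 third-instar on Phaseolus vulgaris leaves) leaf-dipped 5 s in compound at 400, 200, 100, 50 or 25 mg L⁻¹ in water with 0.05% Triton X-100, kept at 25 ± 1 °C. Movement of larvae observed at 1 h; corpse colour change to black observed at 48 h after treatment.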

Tetranychus cinnabarinus [8] = experiment: Pesticidal activity against Tetranychus cinnabarinus (carmine spider mite) third- instar larvae grown on Phaseolus vulgaris leaves assessed as pest mortality at 100 mg/L measured 48 hr post compound exposure; type: functional; summary of the method: as §1
Tetranychus cinnabarinus [9] = experiment: Pesticidal activity against Tetranychus cinnabarinus (carmine spider mite) third- instar larvae grown on Phaseolus vulgaris leaves assessed as conversion of corpus colour to black at 25 to 400 mg/L measured 48 hr post compound exposure; type: functional, organism-based; summary of the method: as §2

Row | Structure (SMILES) | mortality at 600 µg/mL (Aphis gossypii) [%] | mortality at 600 µg/mL (Tetranychus cinnabarinus [1]) [%] | mortality at 600 µg/mL (Plutella xylostella) [%] | further results
1 | Cc1cc(Cl)cc(C(=O)NNCc2ccccc2F)c1NC(=O)C(C)(C)CCl | 70.2 | 61.1 | 100 | 
2 | Cc1cc(Cl)cc(C(=O)NNCc2cccc(C(F)(F)F)c2)c1NC(=O)C(C)(C)C | 68.3 | 8.6 | 40 | 
3 | Cc1cc(Br)cc(C(=O)NNCc2ccccc2Cl)c1NC(=O)CC(C)(C)C | 88 | 11.6 | 76 | 
4 | Cc1cc(Cl)cc(C(=O)NNCc2ccccc2Cl)c1NC(=O)C(C)(C)C | 51.7 | 100 | 76 | mortality at 50 µg/mL (Tetranychus cinnabarinus [2]): 62.5%; LC50 (Tetranychus cinnabarinus [3]): 43.8 µg/mL (≈ 107 µM); mortality at 200 µg/mL (Tetranychus cinnabarinus [4]): 82.2%; mortality at 25 µg/mL (Tetranychus cinnabarinus [5]): 30.9%; mortality at 400 µg/mL (Tetranychus cinnabarinus [6]): 97.8%; Activity (Tetranychus cinnabarinus [7]): Active; mortality at 100 µg/mL (Tetranychus cinnabarinus [8]): 60.8%; Activity (Tetranychus cinnabarinus [9]): Active
5 | Cc1cc(Br)cc(C(=O)NNCc2ccccc2)c1NC(=O)CC(C)(C)C | 96.6 | 78.1 | 22 | 
6 | CC(C)(C)C(=O)Nc1ccc(Cl)cc1C(=O)NNCc1cccc(C(F)(F)F)c1 | 28.9 | 73.8 | 28 | 
7 | CC(C)(C)C(=O)Nc1ccc(Cl)cc1C(=O)NNCc1ccc(F)cc1 | 91.3 | 73.8 |  | 
8 | Cc1cc(Cl)cc(C(=O)NNCc2ccccc2F)c1NC(=O)C(C)(C)C | 38.9 | 80.5 | 76 | 
9 | Cc1cc(Br)cc(C(=O)NNCc2cccc(C(F)(F)F)c2)c1NC(=O)CC(C)(C)C | 18.7 | 100 | 40 | mortality at 50 µg/mL (Tetranychus cinnabarinus [2]): 38.4%; LC50 (Tetranychus cinnabarinus [3]): 89.8 µg/mL (≈ 179 µM); mortality at 200 µg/mL (Tetranychus cinnabarinus [4]): 64.4%; mortality at 25 µg/mL (Tetranychus cinnabarinus [5]): 26%; mortality at 400 µg/mL (Tetranychus cinnabarinus [6]): 93.3%; Activity (Tetranychus cinnabarinus [7]): Active; mortality at 100 µg/mL (Tetranychus cinnabarinus [8]): 43.3%; Activity (Tetranychus cinnabarinus [9]): Active
10 | Cc1cc(Cl)cc(C(=O)NNCc2cccc(C(F)(F)F)c2)c1NC(=O)CC(C)(C)C | 58.3 | 77.2 | 76 | 
11 | Cc1cc(Cl)cc(C(=O)NNCc2ccc(Cl)cc2Cl)c1NC(=O)C(C)(C)C | 77.8 | 69 | 64 | 
12 | Cc1cc(Cl)cc(C(=O)NNCc2ccc(F)cc2)c1NC(=O)C(C)(C)C | 41.5 | 73.8 | 88 | 
13 | Cc1cc(Br)cc(C(=O)NNCc2ccccc2)c1NC(=O)C(C)(C)C | 86.1 | 64.9 | 50 | 
14 | Cc1cc(Cl)cc(C(=O)NNCc2ccc(Cl)cc2Cl)c1NC(=O)CC(C)(C)C | 62 | 88.8 | 88 | 
15 | Cc1cc(Cl)cc(C(=O)NNCc2ccccc2)c1NC(=O)C(C)(C)CCl | 68.5 | 50.9 | 52 | 
16 | CC(C)(C)CC(=O)Nc1ccc(Cl)cc1C(=O)NNCc1ccccc1F | 1.8 | 77.6 | 28 | 
17 | Cc1cccc(C(=O)NNCc2ccccc2Cl)c1NC(=O)C(C)(C)C | 92.2 | 5.9 | 64 | 
18 | Cc1cc(Cl)cc(C(=O)NNCc2ccc(Cl)nc2)c1NC(=O)C(C)(C)C | 24.2 | 81.3 | 50 | 
19 | Cc1cccc(C(=O)NNCc2cccc(C(F)(F)F)c2)c1NC(=O)C(C)(C)C | 75 | 46.8 | 64 | 
20 | Cc1cc(Cl)cc(C(=O)NNCc2ccccc2)c1NC(=O)CC(C)(C)C | 70.4 | 70.1 | 94 | 
21 | Cc1cc(Br)cc(C(=O)NNCc2ccc(Cl)nc2)c1NC(=O)C(C)(C)C | 96.2 | 19.3 | 64 | 
22 | Cc1cc(Cl)cc(C(=O)NNCc2cccc(C(F)(F)F)c2)c1NC(=O)C(C)(C)CCl | 5.1 | 61.8 | 52 | 

Row | Structure (SMILES) | mortality at 600 µg/mL (Aphis gossypii) [%] | mortality at 600 µg/mL (Tetranychus cinnabarinus [1]) [%] | mortality at 600 µg/mL (Plutella xylostella) [%] | further results
23 | Cc1cc(Cl)cc(C(=O)NNCc2ccc(Cl)nc2)c1NC(=O)C(C)(C)CCl | 30.6 | 47.1 | 16 | 
24 | Cc1cc(Br)cc(C(=O)NNCc2ccc(Cl)nc2)c1NC(=O)C(C)(C)CCl | 33.3 | 55.8 | 52 | 
25 | Cc1cc(Cl)cc(C(=O)NNCc2ccc(F)cc2)c1NC(=O)C(C)(C)CCl | 81.5 | 67 | 64 | 
26 | Cc1cccc(C(=O)NNCc2ccc(Cl)cc2Cl)c1NC(=O)C(C)(C)C | 89.4 | 52.9 | 50 | 
27 | Cc1cc(Br)cc(C(=O)NNCc2cccc(C(F)(F)F)c2)c1NC(=O)C(C)(C)C | 54.2 | 19.8 | 16 | 
28 | Cc1cc(Br)cc(C(=O)NNCc2cccc(C(F)(F)F)c2)c1NC(=O)C(C)(C)CCl | 78.6 | 72.7 | 52 | 
29 | Cc1cccc(C(=O)NNCc2ccccc2)c1NC(=O)C(C)(C)C | 62.3 | 16.7 | 52 | 
30 | CC(C)(C)c1ccc(CSc2cnn(C(C)(C)C)c(=O)c2Cl)cc1 [PYRIDABEN] |  |  |  | mortality at 50 µg/mL (Tetranychus cinnabarinus [2]): 100%; LC50 (Tetranychus cinnabarinus [3]): 5.5 µg/mL (≈ 15.1 µM); mortality at 200 µg/mL (Tetranychus cinnabarinus [4]): 100%; mortality at 25 µg/mL (Tetranychus cinnabarinus [5]): 97.7%; mortality at 400 µg/mL (Tetranychus cinnabarinus [6]): 100%; mortality at 100 µg/mL (Tetranychus cinnabarinus [8]): 100%
31 | Cc1cccc(C(=O)NNCc2cccc(C(F)(F)F)c2)c1NC(=O)CC(C)(C)C | 94.2 | 57.9 | 40 | 
32 | Cc1cccc(C(=O)NNCc2ccccc2)c1NC(=O)C(C)(C)CCl | 95.6 | 79.3 | 52 | 
33 | Cc1cc(Cl)cc(C(=O)NNCc2ccc(Cl)cc2Cl)c1NC(=O)C(C)(C)CCl | 42.3 | 73.8 |  | 
34 | Cc1cc(Cl)cc(C(=O)NNCc2ccccc2Cl)c1NC(=O)CC(C)(C)C | 65.5 | 100 | 52 | mortality at 50 µg/mL (Tetranychus cinnabarinus [2]): 74.1%; LC50 (Tetranychus cinnabarinus [3]): 27.9 µg/mL (≈ 66.1 µM); mortality at 200 µg/mL (Tetranychus cinnabarinus [4]): 86.4%; mortality at 25 µg/mL (Tetranychus cinnabarinus [5]): 38.4%; mortality at 400 µg/mL (Tetranychus cinnabarinus [6]): 92.2%; Activity (Tetranychus cinnabarinus [7]): Active; mortality at 100 µg/mL (Tetranychus cinnabarinus [8]): 80.4%; Activity (Tetranychus cinnabarinus [9]): Active
35 | Cc1cc(Br)cc(C(=O)NNCc2ccc(Cl)cc2Cl)c1NC(=O)C(C)(C)CCl | 3.8 | 82.5 | 70 | 
36 | Cc1cc(Cl)cc(C(=O)NNCc2ccccc2Cl)c1NC(=O)C(C)(C)CCl | 14.5 | 11 | 64 | 
37 | Cc1cc(Br)cc(C(=O)NNCc2ccccc2Cl)c1NC(=O)C(C)(C)C | 49.1 | 40.1 | 64 | 
38 | Cc1cc(Br)cc(C(=O)NNCc2ccccc2)c1NC(=O)C(C)(C)CCl | 84.6 | 20.3 | 52 | 
39 | Cc1cccc(C(=O)NNCc2ccc(Cl)nc2)c1NC(=O)CC(C)(C)C | 65.5 | 19.3 | 100 | 
40 | Cc1cc(Br)cc(C(=O)NNCc2ccc(Cl)cc2Cl)c1NC(=O)C(C)(C)C | 90.2 | 77 | 34 | 
41 | Cc1cc(Cl)cc(C(=O)NNCc2ccccc2)c1NC(=O)C(C)(C)C | 52.4 | 92.5 | 34 | 
42 | Cc1cc(Br)cc(C(=O)NNCc2ccc(Cl)nc2)c1NC(=O)CC(C)(C)C | 25.9 | 23.4 | 40 | 
43 | Cc1cccc(C(=O)NNCc2ccccc2Cl)c1NC(=O)C(C)(C)CCl | 68.8 | 46.7 | 22 | 
